ChEMBL document CHEMBL1141853, “A cyclitol derivative as a replication inhibitor from the marine sponge Petrosia sp” (1999)
≈ marks a conversion by molar mass, not a printed value. Calls of active or inactive are those of the source. No cut-off for these calls is given here.

Legend:
[1] = tested on: XF498; assay: Cytotoxicity against human XF498 cells; format: functional; conditions: read-out: ED50 (the source's name)
[2] = tested on: SK-MEL-2; assay: Cytotoxicity against human SK-MEL-2 cells; format: functional; conditions: read-out: ED50 (the source's name)
[3] = tested on: HCT-15; assay: Cytotoxicity against human HCT-15 cells; format: functional; conditions: read-out: ED50 (the source's name)
[4] = tested on: SK-OV-3; assay: Cytotoxicity against human SKOV3 cells; format: functional; conditions: read-out: ED50 (the source's name)
[5] = tested on: Simian virus 40; assay: Inhibition of SV40 DNA replication in human HeLa cells at 800 uM; format: functional; conditions: Betapolyomavirus macacae, read-out: INH
Outline: (§1)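 Cell-free SV40 replication using HeLa cytosolic extract, SV40 T-Ag (0.6 µg) and SV40 origin pUC DNA (0.3 µg). Buffer is 40 mM creatine phosphate-di-Tris pH 7.7, creatine kinase, 7 mM MgCl2, 0.5 mM DTT, 4 mM ATP, rNTPs, dNTPs and 25 µM [3H]dTTP. Incubated 90 min at 37 °C; acid-insoluble radioactivity measured. Products separated on 1% agarose gel and autoradiographed.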

[6] = target: T1, DNA topoisomerase 1 (Homo sapiens) (UniProt P11387); assay: Inhibition of human DNA topoisomerase 1 assessed as effect on relaxation of superhelical plasmid
T1 sequence (whole entry): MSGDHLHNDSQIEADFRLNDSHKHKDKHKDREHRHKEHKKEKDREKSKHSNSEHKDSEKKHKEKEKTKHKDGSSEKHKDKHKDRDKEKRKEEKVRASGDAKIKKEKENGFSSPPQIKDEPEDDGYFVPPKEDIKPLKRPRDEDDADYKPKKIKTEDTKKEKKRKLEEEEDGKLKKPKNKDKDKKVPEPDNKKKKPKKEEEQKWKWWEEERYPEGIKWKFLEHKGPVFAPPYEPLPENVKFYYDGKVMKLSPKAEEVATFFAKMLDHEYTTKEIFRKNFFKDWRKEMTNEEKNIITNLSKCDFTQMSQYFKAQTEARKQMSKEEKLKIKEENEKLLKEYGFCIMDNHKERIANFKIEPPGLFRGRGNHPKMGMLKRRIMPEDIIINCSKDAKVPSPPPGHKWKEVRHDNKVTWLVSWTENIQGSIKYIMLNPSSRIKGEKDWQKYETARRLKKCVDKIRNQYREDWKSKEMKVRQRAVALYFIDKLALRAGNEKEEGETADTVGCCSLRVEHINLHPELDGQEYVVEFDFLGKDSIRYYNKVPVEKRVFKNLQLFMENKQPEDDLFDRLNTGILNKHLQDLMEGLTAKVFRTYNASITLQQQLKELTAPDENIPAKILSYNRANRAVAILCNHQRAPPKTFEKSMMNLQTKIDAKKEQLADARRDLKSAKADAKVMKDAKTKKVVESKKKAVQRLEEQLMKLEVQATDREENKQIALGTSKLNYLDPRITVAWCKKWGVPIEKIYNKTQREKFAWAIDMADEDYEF

[7] = tested on: Simian virus 40; assay: Inhibition of SV40 DNA replication in human HeLa cells; format: functional, organism-based; conditions: Betapolyomavirus macacae; outline: as §1
[8] = tested on: A549; assay: Cytotoxicity against human A549 cells; format: functional; conditions: read-out: ED50 (the source's name)

With `CCCCCCC(C)CCCCCCCCCOC[C@H](O)COC1[C@@H](O)[C@H](O)[C@@H](O)[C@@H]1O` (stereo partly drawn) [SACROTRIDE A] the EC50 [1] was 9.8 µg/mL (≈ 21.2 µM), the EC50 [2] was > 10 µg/mL and the EC50 [3] was 9.4 µg/mL (≈ 20.3 µM). The EC50 [4] was 9.5 µg/mL (≈ 20.5 µM), the inhibition at 800 µM [5] was > 90% and the Activity [6] was “inactive”. The Activity [7] was “Dose-dependent effect” and the EC50 [8] was > 10 µg/mL.
